The text below walks through data of ChEMBL document CHEMBL3045640, “Synthesis and insecticidal activity of novel carbamate derivatives as potential dual-binding site acetylcholinesterase inhibitors” (J Agric Food Chem, 2010).

Test [1] has as its target Acetylcholinesterase (Musca domestica) (UniProt Q7YWJ9). As to the kind of experiment: Dual-site binding inhibition of AChE in Musca domestica (house fly) brain at 100 mg/l.
Another test has as its system Lipaphis erysimi. As to the kind of experiment: In vivo insecticidal activity against apterous adult stage of Lipaphis erysimi (mustard aphids) in chinese cabbage leaves assessed as mortality at 300 mg/l at 25 degC treated for 10 secs measured after 24 hr. The class given is functional. In a few lines:
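Aphids were reared at 25 (±1) °C, 60 (±5)% RH and a 14 h photoperiod. Acetone stocks at 10 g/L were diluted with water containing 0.1% Triton X-100. Chinese cabbage leaf disks carrying 35 apterous adults were dipped for 10 s, dried, then held at 25 °C. Mortality was scored at 24 h against untreated controls. Three replicates were run, and corrected mortality was calculated.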

Test [2] concerns the target Acetylcholinesterase (Musca domestica) (UniProt Q7YWJ9). In words: Ratio of MT IC50 to compound IC50 for AChE in Musca domestica (house fly) brain.
For test [3] the target is unchanged. In words: Ratio of MH IC50 to compound IC50 for AChE in Musca domestica (house fly) brain.
Another test concerns the target Acetylcholinesterase (Musca domestica, UniProt Q7YWJ9). In words: Dual-site binding inhibition of AChE in Musca domestica (house fly) brain. The class given is tissue-based. In a few lines:
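Enzyme was prepared from heads of adult houseflies, females and males in a 1:1 ratio. The inhibition procedure followed previously reported methods.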

Sequence of Acetylcholinesterase (Musca domestica) (Q7YWJ9 1-692): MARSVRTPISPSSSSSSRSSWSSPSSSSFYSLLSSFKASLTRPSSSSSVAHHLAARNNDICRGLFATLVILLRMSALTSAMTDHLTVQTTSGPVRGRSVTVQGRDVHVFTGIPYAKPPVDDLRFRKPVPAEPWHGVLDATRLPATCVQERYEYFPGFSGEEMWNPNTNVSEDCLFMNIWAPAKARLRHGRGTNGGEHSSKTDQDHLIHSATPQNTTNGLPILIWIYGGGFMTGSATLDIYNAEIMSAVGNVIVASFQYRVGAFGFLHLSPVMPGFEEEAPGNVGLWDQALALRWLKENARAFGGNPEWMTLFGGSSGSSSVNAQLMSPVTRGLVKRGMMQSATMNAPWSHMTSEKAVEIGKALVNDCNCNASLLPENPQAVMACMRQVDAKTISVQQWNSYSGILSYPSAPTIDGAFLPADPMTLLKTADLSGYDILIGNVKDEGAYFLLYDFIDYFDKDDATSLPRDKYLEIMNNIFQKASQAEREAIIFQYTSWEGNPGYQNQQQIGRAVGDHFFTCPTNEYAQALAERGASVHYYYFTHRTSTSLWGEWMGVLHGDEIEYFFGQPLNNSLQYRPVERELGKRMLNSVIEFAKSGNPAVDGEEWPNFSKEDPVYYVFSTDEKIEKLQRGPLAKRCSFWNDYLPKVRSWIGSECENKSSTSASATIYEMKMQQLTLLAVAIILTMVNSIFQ
Sequence of Acetylcholinesterase (Q7YWJ9 whole entry): as the sequence (Q7YWJ9 1-692) above

`CNC(=O)Oc1ccccc1OCCCCOc1ccc(C(F)(F)F)cc1`: the inhibition in test [1] came out at 19%.

Take `CNC(=O)Oc1cccc(OCCOc2ccc(C(F)(F)F)cc2)c1`: the inhibition in test [1] came out at 20%.

As to `CNC(=O)Oc1cccc(OCCCCOc2ccc(C(F)(F)F)cc2)c1`, in the test on Lipaphis erysimi, the mortality at 300 µg/mL stood at 92%. For the same compound, the values for the Ratio IC50 in test [2] and in test [3] were 1 and 7, respectively. For the same compound, the IC50 on Acetylcholinesterase worked out at 107 µM. This compound showed an inhibition in test [1] of 62%.

For the compound `CNC(=O)Oc1cccc(C)c1` [METOLCARB], the mortality at 300 µg/mL in the test with Lipaphis erysimi is 97%. Further, the IC50 on Acetylcholinesterase turned out to be 150 µM.

As for `CNC(=O)Oc1cccc(OCCCOc2ccc(C(F)(F)F)cc2)c1`, in the test with Lipaphis erysimi, the mortality at 300 µg/mL stood at 85%. Further, the values for the Ratio IC50 in test [2] and in test [3] were 1 and 7, respectively. The compound also returned an IC50 at Acetylcholinesterase of 105 µM. Besides, in test [1], the inhibition is 61%.

For `CNC(=O)Oc1ccc(OCCOc2ccc(C(F)(F)F)cc2)cc1`, the inhibition in test [1] is 2%.

`CNC(=O)Oc1ccccc1` [PHENYL METHYLCARBAMATE]: the mortality at 300 µg/mL in the test on Lipaphis erysimi was 76%. On Acetylcholinesterase, this compound came in with an IC50 of 766 µM. The compound also registered an inhibition in test [1] of 46%.

In test [1], `CN(C)C(=O)Oc1ccc(OCCCCOc2ccc(C(F)(F)F)cc2)cc1` showed an inhibition of 6%.

In test [1], `CN(C)C(=O)Oc1ccc(OCCOc2ccc(C(F)(F)F)cc2)cc1` yielded an inhibition of 6%.

As for `CNC(=O)Oc1cccc(OCCCCOc2cccc([N+](=O)[O-])c2)c1`, in the test on Lipaphis erysimi, the mortality at 300 µg/mL was found to be 98%. The Ratio IC50 in test [2] was determined as 12; in test [3], 62. Moreover, the IC50 at Acetylcholinesterase came out at 12 µM. In test [1], this compound returned an inhibition of 92%.

On to `CNC(=O)Oc1cccc(OCCCCOc2ccccc2[N+](=O)[O-])c1`, for which the mortality at 300 µg/mL in the test on Lipaphis erysimi was 93%. The Ratio IC50 in test [2] stood at 2; in test [3], 13. This compound also came in with an IC50 on Acetylcholinesterase of 61 µM. The same compound returned an inhibition in test [1] of 80%.

In test [1], `CN(C)C(=O)Oc1ccccc1OCCCCOc1ccc(C(F)(F)F)cc1` showed an inhibition of 7%.

On to `CN(C)C(=O)Oc1ccc(OC/C=C/COc2ccc(C(F)(F)F)cc2)cc1`, for which the inhibition in test [1] came out at 0%.

`CN(C)C(=O)Oc1cccc(OCCOc2ccc(C(F)(F)F)cc2)c1`: in test [1], the inhibition was 8%.

As to `CNC(=O)Oc1ccccc1OCCOc1ccc(C(F)(F)F)cc1`, in test [1], the inhibition worked out at 13%.

With `CNC(=O)Oc1cccc(OCCCOc2ccc([N+](=O)[O-])cc2)c1`, in the test with Lipaphis erysimi, the mortality at 300 µg/mL turned out to be 89%. In addition, the Ratio IC50 stood at 2 in test [2] and 11 in test [3]. The compound also registered an IC50 at Acetylcholinesterase of 70 µM. Further, the inhibition in test [1] is 69%.

In test [1], `CNC(=O)Oc1ccc(OCCCCOc2ccc(C(F)(F)F)cc2)cc1` displayed an inhibition of 4%.

In test [1], `CNC(=O)Oc1cccc(OCCCCOc2ccccc2OC)c1` returned an inhibition of 46%.

The compound `CNC(=O)Oc1ccc(OCCCOc2ccc(C(F)(F)F)cc2)cc1` yielded an inhibition in test [1] of 2%.

`CNC(=O)Oc1ccccc1OC/C=C/COc1ccc(C(F)(F)F)cc1` gave an inhibition in test [1] of 17%.

In the case of `CN(C)C(=O)Oc1cccc(OCCCOc2ccc(C(F)(F)F)cc2)c1`, the inhibition in test [1] is 27%.

`CN(C)C(=O)Oc1cccc(OC/C=C/COc2ccc(C(F)(F)F)cc2)c1` returned an inhibition in test [1] of 13%.

`CNC(=O)Oc1ccc(OC/C=C/COc2ccc(C(F)(F)F)cc2)cc1`: the inhibition in test [1] is 3%.

In test [1], `CNC(=O)Oc1cccc(OCCCCOc2ccc(Cl)cc2)c1` displayed an inhibition of 30%.

Turning to `CNC(=O)Oc1cccc(OCCCCOc2ccc([N+](=O)[O-])cc2)c1`, the mortality at 300 µg/mL with Lipaphis erysimi stood at 92%. In addition, the values for the Ratio IC50 in test [2] and in test [3] were 3 and 17, respectively. This compound also showed a half-maximal inhibitory concentration (IC50) on Acetylcholinesterase of 46 µM. Further, the inhibition in test [1] was found to be 80%.

Compound `CNC(=O)Oc1ccccc1OCCCOc1ccc(C(F)(F)F)cc1` yielded an inhibition in test [1] of 25%.

The compound `CNC(=O)Oc1cccc(OC/C=C/COc2ccc([N+](=O)[O-])cc2)c1` showed an inhibition in test [1] of 45%.

As for `CN(C)C(=O)Oc1ccccc1OC/C=C/COc1ccc(C(F)(F)F)cc1`, the inhibition in test [1] worked out at 7%.

Turning to `CNC(=O)Oc1cccc(OC/C=C/COc2ccc(C(F)(F)F)cc2)c1`, the inhibition in test [1] is 12%.

Consider `CN(C)C(=O)Oc1ccc(OCCCOc2ccc(C(F)(F)F)cc2)cc1`, for which, in test [1], the inhibition amounted to 1%.

In test [1], `CN(C)C(=O)Oc1ccccc1OCCOc1ccc(C(F)(F)F)cc1` had an inhibition of 15%.

In turn, `CN(C)C(=O)Oc1cccc(OCCCCOc2ccc(C(F)(F)F)cc2)c1` returned an inhibition in test [1] of 20%.

In turn, `CN(C)C(=O)Oc1ccccc1OCCCOc1ccc(C(F)(F)F)cc1` gave an inhibition in test [1] of 25%.

For orientation: inhibition means the change of the read-out against control, counted positive when it falls. A word on the mortality: it is the percentage killed. What is called IC50 is the point on the concentration scale where inhibition reaches its midpoint. A high value points to weaker potency.
